# This is a sample that favours compounds with a hit; in the whole collection about 1.2% have one here.
# EBNA-1 inh: EBNA-1 DNA-binding inhibitors, primary screen, biochemical, fluorescence polarization; inhibition, % at 14.8 µM; 0.34% of 300,000 active; AID 1950, 2009; in the data active means inhibition above about 28%
# ZTA DNA inh: blocks Epstein-Barr virus ZTA, an EBNA-1 counter-screen. ZTA-DNA binding, fluorescence polarization. 0.15% of 320,000 active. P03206. inhibition, % at 11 µM; in the data active means inhibition above about 33%
# Target sequence (P03206 whole entry, looked up): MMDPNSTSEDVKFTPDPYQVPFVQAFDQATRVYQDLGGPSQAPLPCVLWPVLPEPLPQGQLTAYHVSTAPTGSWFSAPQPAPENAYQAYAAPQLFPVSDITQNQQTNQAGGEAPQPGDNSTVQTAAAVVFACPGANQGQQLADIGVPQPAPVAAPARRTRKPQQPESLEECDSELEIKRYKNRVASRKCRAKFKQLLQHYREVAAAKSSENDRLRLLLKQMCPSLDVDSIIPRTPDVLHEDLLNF
# NS3 helicase inh: inhibitors of HCV NS3 helicase, primary screen, biochemical, Cy5 molecular beacon fluorescence | inhibition, % at 10.9 µM | Hepatitis C virus NS3 helicase | NS3 helicase DNA unwinding | 0.56% of 290,000 active | AID 1800, 2009;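 active means inhibition above the mean of all tested compounds plus 3 SD, set per campaign, cut at about 35% in these data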
#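 Material: hepatitis C virus NS3 helicase domain fragment enzyme; measured by: Cy5 fluorescence, 0 and 60 min reads; control set: DMSO and thioflavine S; incubation: 60 min unwinding reaction at 25 °C after ATP addition; read-out basis: % inhibition from 60/0 min fluorescence ratio, DMSO 0%, thioflavine S 100%; repeats: singlicate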
# HCV core dimer: inhibitors of HCV core protein dimerization, primary screen, biochemical, TR-FRET, high-throughput. TR-FRET GST/Flag-core106 dimerization, 1536-well. inhibition, % at 5 µM. 0.33% of 300,000 active;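 active means inhibition above the mean of all tested compounds plus 3 SD, set per screening campaign, cut at about 45% in these data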
#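 System: GST/Flag-tagged HCV core106 proteins. Incubation: compound-protein-antibody incubation 4 h at 22.5 °C. Technique: HTRF with 340 nm excitation, 617/671 nm emission. Medium: KF-containing HEPES buffer, pH 7.45, DTT, CHAPS, BSA. Read-out: inhibition (%) from 671 over 617 nm ratio. Also added: Eu(K)-anti-GST 90 ng/mL plus XL665-anti-Flag 1 µg/mL.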
# EBNA-1 confirm: EBNA-1 DNA-binding inhibitors, retest, confirmation, biochemical, fluorescence polarization, triplicate. shares compounds with EBNA-1 inh. Recombinant EBNA-1 DBD, Cy5-DNA fluorescence polarization. inhibition, % at 14.8 µM. 35% of 830 active. AID 2292, 2010;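 active means mean inhibition across replicates above a set limit taken from the earlier primary screen, cut at about 28% in these data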
# ZTA counter trip: EBV Zta DNA binding inhibitors, counter-screen for EBNA-1 inhibitor project, biochemical, fluorescence polarization, triplicate; shares compounds with EBNA-1 inh; Zta-ZRE DNA binding, Cy5 fluorescence polarization; inhibition, % at 11.1 µM; 830 tested, under 10 active; AID 2328, 2010;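 active means mean inhibition over triplicates above a set limit taken from the primary EBNA-1 screen, cut at about 37% in these data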;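 further: purified full length Zta protein with Cy5 labeled ZRE DNA probe; inhibitors lower polarization by freeing the labeled DNA probe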
# A number is an active result; i = inactive; nt = not tested or not shown.
SMILES,EBNA-1 inh,ZTA DNA inh,NS3 helicase inh,HCV core dimer,EBNA-1 confirm,ZTA counter trip
CCOC(=O)c1c(C)[nH]c(C(=O)OCC(=O)Nc2cc(Cl)ccc2OC)c1C,i,i,i,i,nt,nt
COc1cc(C(=O)Nc2cccc(-c3nc4cc(C)ccc4o3)c2C)cc(OC)c1OC,37.3,i,i,i,i,i
COc1ccc(CN2CCc3ccccc3C2)c(OC)c1,i,i,i,i,nt,nt
CCc1ccc(/C=C2/C(=O)N(c3ccccc3)C(=S)N2CC(=O)OC)s1,41.0,i,i,i,i,i
CCC(=O)Nc1nnc(SCC(=O)c2ccc3c(c2)Cc2ccccc2-3)s1,31,i,i,i,i,i
CCOC(=O)C(=O)Nc1ccc([N+](=O)[O-])cc1OC,i,i,i,i,nt,nt
O=C(COC(=O)c1cc(NS(=O)(=O)c2cccs2)ccc1O)Nc1cc(Cl)ccc1Cl,36,i,i,i,i,i
CCOC(=O)c1ccc(N2NC(=O)/C(=C/c3ccc(OC(=O)c4ccco4)c(OC)c3)C2=O)cc1,i,i,i,i,nt,nt
C/C=C/C1=CC(=O)C[C@H](c2ccc3c(c2)OCO3)C1,nt,i,nt,nt,nt,nt
CCCN1Cc2cccc(C(=O)Nc3ccc(-c4nc5ccccc5[nH]4)cc3)c2C1=O,58,i,i,i,51,i
CCOC(=O)C1(Cc2ccccc2C)CCCN(C(=O)CCc2cccnc2)C1 (stereo not drawn),i,i,i,i,nt,nt
CC1CCCCC1NC(=O)C1CCC(CNS(=O)(=O)c2ccccc2)CC1 (stereo not drawn),31,i,i,i,i,i
COc1ccc(-n2nnnc2SCC(=O)c2ccc3c(c2)OCCO3)cc1,28.1,i,i,i,i,i
COc1ccc(NC(=O)c2cc(S(=O)(=O)N3CCc4ccccc43)cn2C)c(OC)c1,i,i,i,i,nt,nt
Cc1cccc(-n2ccnc2CN2CCN(C(C)C)C(CCO)C2)c1 (stereo not drawn),i,i,i,i,nt,nt
Cc1ccc2c(c1)N1C(=O)c3ccccc3C1C1=C(CC(C)(C)CC1=O)N2 (stereo not drawn),92.8,i,i,i,i,i
COc1ccc(NC(=O)CSc2ccc(-c3ccco3)nn2)cc1,i,i,i,i,nt,nt
Cc1ccc(C(=O)CSc2nc(C)cc(SCc3nnc(-c4ccccc4)o3)n2)cc1,27.5,i,i,i,i,i
CCOc1ccc(C(=O)NC(=S)Nc2ccc(NC(=O)CC)cc2)cc1[N+](=O)[O-],i,i,i,i,nt,nt
COc1ccc(C2CC(C(F)(F)F)n3nc(C(=O)Nc4ccc5c(c4)OCO5)cc3N2)cc1 (stereo not drawn),40,i,i,i,110,i
COc1ccc(N2CCN(C(=O)C3CCN(S(=O)(=O)c4ccc5c(c4)oc(=O)n5C)CC3)CC2)cc1,i,i,i,i,nt,nt
Cn1nnnc1SCc1nc2scc(-c3ccccc3)c2c(=O)[nH]1,i,i,i,i,nt,nt
O=C(COC(=O)c1c(Cl)cccc1Cl)NCC1CCCO1 (stereo not drawn),i,i,i,i,nt,nt
O=S1(=O)N=C(N(CCO)/N=C/c2ccc(Br)cc2)c2ccccc21,31.6,i,i,i,i,i
CCOC(=O)C1(CCOC)CCN(C/C=C/c2ccccc2OC)CC1,i,i,i,i,nt,nt
SMILES,EBNA-1 inh,ZTA DNA inh,NS3 helicase inh,HCV core dimer,EBNA-1 confirm,ZTA counter trip
COc1cc2c(=O)n(Cc3ccco3)c(=O)n(CC(=O)c3ccc(Br)cc3)c2cc1OC,i,i,i,i,nt,nt
Cc1cc(NC(=O)COC(=O)c2oc3c(ccc4ccccc43)c2C)no1,50,i,i,i,56,i
Cc1ccc(S(=O)(=O)N2CCCCC2)cc1NC(=O)COC(=O)C1CC2C=CC1C2 (stereo not drawn),i,i,i,i,nt,nt
CCc1ccc(CN(Cc2cccnc2)C(=O)/C=C/c2ccc(OC)cc2)cc1,i,i,i,i,nt,nt
COc1ccccc1OCCOc1ccc(/C=C2\C(=N)N3N=C(S(C)(=O)=O)SC3=NC2=O)cc1,i,i,i,i,nt,nt
O=C(Nc1ccc(S(=O)(=O)N2CCC(C(=O)NC3CCCCC3)CC2)cc1)c1ccco1,38.0,i,i,i,33.6,i
Cc1cccc(/C=N/NC(=O)c2cc3c(s2)-c2ccccc2CC3)c1,132,i,i,i,i,i
Cc1ccccc1OCC(=O)Nc1ccc2c(c1)Cc1ccccc1-2,29.3,i,i,i,i,i
O=C(CCc1nc2sc3c(c2c(=O)[nH]1)CCCC3)Nc1ccccc1Cl,39,i,nt,i,i,i
CN1CCN(c2nc(-c3ccccn3)nc3ccccc23)CC1,62.8,i,i,i,i,i
Cc1[nH]c2ccccc2c1/C=C/C(=O)c1ccncc1,38,i,i,i,i,i
O=c1c2ccccc2nc2c3ccccc3c(NCc3ccco3)nn12,31.5,i,i,i,i,i
O=C1NC(=Nc2ccc(O)cc2)S/C1=C/c1ccco1,i,i,i,i,nt,nt
Cc1ccc(NC(=O)c2sc3ncn(CC(=O)N4CCN(c5ccccn5)CC4)c(=O)c3c2C)cc1Cl,30.8,i,i,i,i,i
COc1ccc(C(=O)N2C(=O)c3ccc(N)cc3C2=O)cc1,34.1,i,i,i,i,i
Cc1ccc(C(=O)NNC(=O)COC(=O)COc2ccccc2C#N)cc1,nt,i,nt,nt,nt,nt
CCCCN1C(=O)C(=O)N(CC(=O)N2CCc3ccccc32)C1=O,nt,i,nt,nt,nt,nt
O=C(O)c1ccc(Nc2ncc([N+](=O)[O-])cc2[N+](=O)[O-])cc1,i,i,i,i,nt,nt
Cc1ccccc1-c1cc(=O)c2c(O)cccc2o1,i,i,nt,i,nt,nt
O=C1NC(=Nc2ccc(Cl)cc2)/C(=C/c2ccco2)S1,i,i,i,i,nt,nt
CCOC(=O)N=S(=O)(Oc1ccc([N+](=O)[O-])cc1)c1ccccc1 (stereo not drawn),137,i,i,i,i,i
CCOC(=O)c1c(C)[nH]c(C(=O)OCC(=O)Nc2ccc(OC)c(Cl)c2)c1C,94.4,i,i,i,31.5,i
N#Cc1c2c(c(NCc3cccnc3)n3c1nc1ccccc13)CCC2,77.2,i,i,i,31.2,i
COCCNc1c2c(c(C#N)c3nc4ccccc4n13)CCCC2,i,i,i,i,nt,nt
O=C(NCCc1c[nH]c2ccccc12)C1CCC(Cn2c(=S)[nH]c3ccccc3c2=O)CC1 (stereo not drawn),28,i,i,i,i,i
CC[n+]1c(/C=C/N(C)c2ccccc2)oc2ccc(Cl)cc21,i,i,i,i,nt,nt
NS(=O)(=O)c1ccc(NC(=O)COC(=O)/C(=C/c2cccs2)c2cccs2)cc1,63.8,i,i,i,59.8,i
CC(OC(=O)CCN1C(=O)C2CC=CCC2C1=O)C(=O)c1ccc(F)cc1 (stereo not drawn),nt,i,nt,nt,nt,nt
COc1ccccc1-c1cc(C(F)(F)F)nc(NCc2ccco2)n1,39.8,i,i,i,i,i

# Compound activity from PubChem.
